Laboratory results taken from ChEMBL document CHEMBL3627597, “Synthesis of Fluorine-Containing Phosphodiesterase 10A (PDE10A) Inhibitors and the In Vivo Evaluation of F-18 Labeled PDE10A PET Tracers in Rodent and Nonhuman Primate” (J Med Chem, 2015).

Columns and labels:
Blood [1] = experiment: Biodistribution in Sprague-Dawley rat blood at 1.48 to 2.22 MBq, iv measured at 5 mins by gamma counting analysis; format: ADME, organism-based; details: in vivo
Procedure, shortened: (§1)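 Male Sprague-Dawley rats (250 - 400 g), tail-vein injection of 1.48 - 2.22 MBq radiotracer under 2.5% isoflurane in oxygen; n=4 per time point, euthanized at 5, 30 and 60 min p.i. Brain regions obtained by gross dissection; peripheral tissues collected. Samples weighed, gamma-counted against a diluted-injectate standard; %ID/g calculated.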

Liver [2] = experiment: Biodistribution in Sprague-Dawley rat liver at 1.48 to 2.22 MBq, iv measured at 5 mins by gamma counting analysis; format: ADME, organism-based; details: in vivo; procedure, shortened: as §1
Kidney [3] = experiment: Biodistribution in Sprague-Dawley rat kidney at 1.48 to 2.22 MBq, iv measured at 5 mins by gamma counting analysis; format: ADME, organism-based; details: in vivo; procedure, shortened: as §1
Muscle tissue [4] = experiment: Biodistribution in Sprague-Dawley rat muscle at 1.48 to 2.22 MBq, iv measured at 5 mins by gamma counting analysis; format: ADME, organism-based; details: in vivo; procedure, shortened: as §1
Rattus norvegicus [5] = experiment: Biodistribution in Sprague-Dawley rat fat tissue at 1.48 to 2.22 MBq, iv measured at 5 mins by gamma counting analysis; format: ADME, organism-based, Adipose tissue; details: in vivo; procedure, shortened: as §1
Bone [6] = experiment: Biodistribution in Sprague-Dawley rat bone at 1.48 to 2.22 MBq, iv measured at 5 mins by gamma counting analysis; format: ADME, organism-based, Bone element; details: in vivo; procedure, shortened: as §1
Brain [7] = experiment: Biodistribution in Sprague-Dawley rat brain at 1.48 to 2.22 MBq, iv measured at 5 mins by gamma counting analysis; format: ADME, organism-based; details: in vivo; procedure, shortened: as §1
Blood [8] = experiment: Biodistribution in Sprague-Dawley rat blood at 1.48 to 2.22 MBq, iv measured at 30 mins by gamma counting analysis; format: ADME, organism-based; details: in vivo, 0.5 h; procedure, shortened: as §1
Liver [9] = experiment: Biodistribution in Sprague-Dawley rat liver at 1.48 to 2.22 MBq, iv measured at 30 mins by gamma counting analysis; format: ADME, organism-based; details: in vivo, 0.5 h; procedure, shortened: as §1
Kidney [10] = experiment: Biodistribution in Sprague-Dawley rat kidney at 1.48 to 2.22 MBq, iv measured at 30 mins by gamma counting analysis; format: ADME, organism-based; details: in vivo, 0.5 h; procedure, shortened: as §1
Muscle tissue [11] = experiment: Biodistribution in Sprague-Dawley rat muscle at 1.48 to 2.22 MBq, iv measured at 30 mins by gamma counting analysis; format: ADME, organism-based; details: in vivo, 0.5 h; procedure, shortened: as §1
Rattus norvegicus [12] = experiment: Biodistribution in Sprague-Dawley rat fat tissue at 1.48 to 2.22 MBq, iv measured at 30 mins by gamma counting analysis; format: ADME, organism-based, Adipose tissue; details: in vivo, 0.5 h; procedure, shortened: as §1
Bone [13] = experiment: Biodistribution in Sprague-Dawley rat bone at 1.48 to 2.22 MBq, iv measured at 30 mins by gamma counting analysis; format: ADME, organism-based, Bone element; details: in vivo, 0.5 h; procedure, shortened: as §1
Brain [14] = experiment: Biodistribution in Sprague-Dawley rat brain at 1.48 to 2.22 MBq, iv measured at 30 mins by gamma counting analysis; format: ADME, organism-based; details: in vivo, 0.5 h; procedure, shortened: as §1
Blood [15] = experiment: Biodistribution in Sprague-Dawley rat blood at 1.48 to 2.22 MBq, iv measured at 60 mins by gamma counting analysis; format: ADME, organism-based; details: in vivo, 1 h; procedure, shortened: as §1
Liver [16] = experiment: Biodistribution in Sprague-Dawley rat liver at 1.48 to 2.22 MBq, iv measured at 60 mins by gamma counting analysis; format: ADME, organism-based; details: in vivo, 1 h; procedure, shortened: as §1
Kidney [17] = experiment: Biodistribution in Sprague-Dawley rat kidney at 1.48 to 2.22 MBq, iv measured at 60 mins by gamma counting analysis; format: ADME, organism-based; details: in vivo, 1 h; procedure, shortened: as §1
Muscle tissue [18] = experiment: Biodistribution in Sprague-Dawley rat muscle at 1.48 to 2.22 MBq, iv measured at 60 mins by gamma counting analysis; format: ADME, organism-based; details: in vivo, 1 h; procedure, shortened: as §1
Rattus norvegicus [19] = experiment: Biodistribution in Sprague-Dawley rat fat tissue at 1.48 to 2.22 MBq, iv measured at 60 mins by gamma counting analysis; format: ADME, organism-based, Adipose tissue; details: in vivo, 1 h; procedure, shortened: as §1
Bone [20] = experiment: Biodistribution in Sprague-Dawley rat bone at 1.48 to 2.22 MBq, iv measured at 60 mins by gamma counting analysis; format: ADME, organism-based, Bone element; details: in vivo, 1 h; procedure, shortened: as §1
Brain [21] = experiment: Biodistribution in Sprague-Dawley rat brain at 1.48 to 2.22 MBq, iv measured at 60 mins by gamma counting analysis; format: ADME, organism-based; details: in vivo, 1 h; procedure, shortened: as §1
Striatum = experiment: Biodistribution in Sprague-Dawley rat striatum at 1.48 to 2.22 MBq, iv measured at 30 mins by gamma counting analysis; format: ADME, organism-based; details: in vivo, 0.5 h; procedure, shortened: as §1
[22] = Ratio of drug level in striatum to cerebellum in Sprague-Dawley rat at 1.48 to 2.22 MBq, iv measured at 5 to 30 mins by gamma counting analysis; format: ADME, organism-based; details: in vivo
Procedure, shortened: (§2)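 Striatum, cerebellum and cortex obtained by gross dissection from Sprague-Dawley rats (250 - 400 g, n=4 per time point) after tail-vein injection of 1.48 - 2.22 MBq under isoflurane anesthesia. Tissues weighed and gamma-counted with an injectate standard to give %ID/g; ratios taken from striatal versus non-target uptake.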

Nucleic Acid = experiment: Ratio of drug level in striatum to cortex in Sprague-Dawley rat at 1.48 to 2.22 MBq, iv measured at 5 to 30 mins by gamma counting analysis; format: ADME, organism-based; details: in vivo; procedure, shortened: as §2

Structure (SMILES)	Drug uptake (Blood [1]) [% ID/g]	Drug uptake (Liver [2]) [% ID/g]	Drug uptake (Kidney [3]) [% ID/g]	Drug uptake (Muscle tissue [4]) [% ID/g]	Drug uptake (Rattus norvegicus [5]) [% ID/g]	Drug uptake (Bone [6]) [% ID/g]	Drug uptake (Brain [7]) [% ID/g]	Drug uptake (Blood [8]) [% ID/g]	Drug uptake (Liver [9]) [% ID/g]	Drug uptake (Kidney [10]) [% ID/g]	Drug uptake (Muscle tissue [11]) [% ID/g]	Drug uptake (Rattus norvegicus [12]) [% ID/g]	Drug uptake (Bone [13]) [% ID/g]	Drug uptake (Brain [14]) [% ID/g]	Drug uptake (Blood [15]) [% ID/g]	Drug uptake (Liver [16]) [% ID/g]	Drug uptake (Kidney [17]) [% ID/g]	Drug uptake (Muscle tissue [18]) [% ID/g]	Drug uptake (Rattus norvegicus [19]) [% ID/g]	Drug uptake (Bone [20]) [% ID/g]	also measured
Cn1cc(-c2ccncc2)c(-c2ccc(OCc3cc(OCCOCCOCC[18F])c4ccccc4n3)cc2)n1	0.699	4.74	5.969	0.419	0.225	0.487	0.353	0.771	1.53	1.793	0.488	0.254	0.441	0.509	0.646	0.527	1.037	0.379	0.123	0.49	Drug uptake (Brain [21]): 0.421 % ID/g; Drug uptake (Striatum): Active
Cn1cc(-c2ccncc2)c(-c2ccc(OCc3cc(COCC[18F])c4ccccc4n3)cc2)n1	0.44	3.99	0.981	0.155	0.139	0.133	0.213	0.424	0.987	0.632	0.265	0.139	0.17	0.353	0.401	0.554	0.485	0.228	0.066	0.337	Drug uptake (Brain [21]): 0.343 % ID/g; Drug uptake (Striatum): Active
Cn1cc(-c2ccncc2)c(-c2ccc(OCc3cc([18F])c4ccccc4n3)cc2)n1	0.353	6.87	1.887	0.339	0.404	0.522	0.41	0.376	3	1.034	0.236	0.576	4.035	0.191	0.15	1.6	0.533	0.092	0.477	6.3	Drug uptake (Brain [21]): 0.125 % ID/g; Drug uptake (Striatum): Active; Ratio [22]: > 2; Ratio (Nucleic Acid): > 2

Further lines, with some results ahead:

Drug uptake (Blood [1]) [% ID/g]	Drug uptake (Liver [2]) [% ID/g]	Drug uptake (Kidney [3]) [% ID/g]	Drug uptake (Muscle tissue [4]) [% ID/g]	Drug uptake (Rattus norvegicus [5]) [% ID/g]	Drug uptake (Bone [6]) [% ID/g]	Drug uptake (Brain [7]) [% ID/g]	Drug uptake (Blood [8]) [% ID/g]	Drug uptake (Liver [9]) [% ID/g]	Drug uptake (Kidney [10]) [% ID/g]	Drug uptake (Muscle tissue [11]) [% ID/g]	Drug uptake (Rattus norvegicus [12]) [% ID/g]	Drug uptake (Bone [13]) [% ID/g]	Drug uptake (Brain [14]) [% ID/g]	Drug uptake (Blood [15]) [% ID/g]	Drug uptake (Liver [16]) [% ID/g]	Drug uptake (Kidney [17]) [% ID/g]	Drug uptake (Muscle tissue [18]) [% ID/g]	Drug uptake (Rattus norvegicus [19]) [% ID/g]	Drug uptake (Bone [20]) [% ID/g]	Structure (SMILES)	also measured
0.471	10.16	1.799	0.227	0.343	0.421	0.128	0.416	4.01	1.351	0.174	0.352	4.055	0.094	0.201	3.1	0.573	0.107	0.222	5.62	Cn1cc(-c2ccncc2)c(-c2ccc(OCc3cc(C[18F])c4ccccc4n3)cc2)n1	Drug uptake (Brain [21]): 0.069 % ID/g; Drug uptake (Striatum): Active; Ratio [22]: > 2; Ratio (Nucleic Acid): > 2
0.459	9.99	2.471	0.223	0.22	0.222	0.114	0.345	5.67	1.364	0.178	0.491	1.418	0.046	0.345	6.79	1.216	0.103	0.368	2.037	Cn1cc(-c2ccncc2)c(-c2ccc(OCc3cc(CCC[18F])c4ccccc4n3)cc2)n1	Drug uptake (Brain [21]): 0.026 % ID/g; Drug uptake (Striatum): Active; Ratio [22]: > 2; Ratio (Nucleic Acid): > 2
